{"source": "ChEMBL document CHEMBL1781992", "about": "“A novel monocarbonyl analogue of curcumin, (1E,4E)-1,5-bis(2,3-dimethoxyphenyl)penta-1,4-dien-3-one, induced cancer cell H460 apoptosis via activation of endoplasmic reticulum stress signaling pathway” (J Med Chem, 2011)", "key": {"NCI-H460 [1]": {"test_system": "NCI-H460", "assay": "Induction of apoptosis in human NCI-H460 cells assessed as early apoptotic cells at 5 uM after 6 hrs by annexinV-propidium iodide staining based flow cytometric analysis relative to control", "type": "functional", "outline": "(§1)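 H460 cells plated for 6 h, then treated with 5, 10 or 20 μM. Cells washed, trypsin-EDTA detached and resuspended in PBS, then stained with annexin V and propidium iodide plus RNase and 0.1% Triton X-100 for 30 min at 37 °C before flow cytometry. Figure legend gives 6 h incubation.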"}, "NCI-H460 [2]": {"test_system": "NCI-H460", "assay": "Induction of ATF-4 protein level in human NCI-H460 cells at 20 uM after 6 hrs by Western blot analysis"}, "Mus musculus [3]": {"test_system": "Mus musculus", "assay": "Toxicity in ICR mouse assessed as mortality at 400 to 800 mg/kg", "type": "organism-based", "parameters": "dose 400-800 mg/kg", "details": "in vivo"}, "NCI-H460 [4]": {"test_system": "NCI-H460", "assay": "Induction of apoptosis in human NCI-H460 cells assessed as activation of caspase 3 activity at 20 uM after 24 hrs by Western blot analysis", "type": "functional, cell-based"}, "NCI-H460 [5]": {"test_system": "NCI-H460", "assay": "Induction of apoptosis in human NCI-H460 cells assessed as early apoptotic cells at 10 uM after 6 hrs by annexinV-propidium iodide staining based flow cytometric analysis relative to control", "type": "functional", "outline": "as §1"}, "NCI-H460 [6]": {"test_system": "NCI-H460", "assay": "Induction of apoptosis in human NCI-H460 cells at 5 to 30 uM after 24 hrs by flow cytometric analysis", "type": "functional, cell-based"}, "NCI-H460 [7]": {"test_system": "NCI-H460", "assay": "Induction of ATF-4 mRNA expression in human NCI-H460 cells after 3 hrs by real time quantitative PCR analysis"}, "NCI-H460 [8]": {"test_system": "NCI-H460", "assay": "Induction of apoptosis in human NCI-H460 cells assessed as late apoptotic cells at 20 uM after 6 hrs by annexinV-propidium iodide staining based flow cytometric analysis relative to control", "type": "functional", "outline": "as §1"}, "NCI-H460 [9]": {"test_system": "NCI-H460", "assay": "Antitumor activity against human NCI-H460 cells xenografted in nude Balb/cA mouse assessed as decrease in tumor volume at 10 mg/kg, ip qd for 20 days measured on day 22 relative to control", "type": "functional", "parameters": "scale not given: the % may be the effect or the level left", "details": "route intraperitoneal", "outline": "(§2)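 BALB/cA nu/nu female athymic mice bearing sc right-flank xenografts (3 × 10^6 H460 cells in PBS); once-daily ip dosing began on day 10, when tumors reached 100–300 mm3. Water-soluble liposome preparation in PBS at 10 or 50 mg/kg; controls received liposome vehicle in PBS. Volume = lw²/2; T/C read on day 22. Seven mice per group, mean ± SD; Student's t test.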"}, "NCI-H460 [10]": {"test_system": "NCI-H460", "assay": "Antitumor activity against human NCI-H460 cells xenografted in nude Balb/cA mouse assessed as decrease in tumor volume at 50 mg/kg, ip qd for 20 days measured on day 22 relative to control", "type": "functional", "parameters": "scale not given: the % may be the effect or the level left", "details": "route intraperitoneal", "outline": "as §2"}, "NCI-H460 [11]": {"test_system": "NCI-H460", "assay": "Decrease in CHOP protein expression in human NCI-H460 cells transfected with lentivirus carrying CHOP siRNA at 10 uM after 6 hrs by Western blot analysis"}, "NCI-H460 [12]": {"test_system": "NCI-H460", "assay": "Induction of GRP78 mRNA expression in human NCI-H460 cells at 5 to 20 uM after 3 hrs by real time quantitative PCR analysis", "type": "functional, cell-based", "outline": "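H460 cells treated across a concentration range for 3 h. GRP78 mRNA quantified by RT-qPCR, normalized to β-actin and expressed as percent of vehicle.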"}, "NCI-H460 [13]": {"test_system": "NCI-H460", "assay": "Induction of CHOP protein expression in human NCI-H460 cells after 6 to 24 hrs by Western blot analysis", "type": "functional, cell-based", "outline": "(§3)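 H460 cells treated for 6–24 h, or across a range of concentrations. CHOP protein measured by Western blot, densitometry expressed as percent of control; Student's t test.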"}, "NCI-H460 [14]": {"test_system": "NCI-H460", "assay": "Induction of apoptosis in human NCI-H460 cells assessed as early apoptotic cells at 20 uM after 6 hrs by annexinV-propidium iodide staining based flow cytometric analysis relative to control", "type": "functional", "outline": "as §1"}, "NCI-H460 [15]": {"test_system": "NCI-H460", "assay": "Induction of CHOP mRNA expression in human NCI-H460 cells after 12 hrs by real time quantitative PCR analysis", "type": "functional, cell-based", "outline": "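H460 cells exposed to a concentration range for 6 or 12 h. CHOP mRNA measured by RT-PCR/qPCR and normalized to β-actin.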"}, "NCI-H460 [16]": {"test_system": "NCI-H460", "assay": "Cytotoxicity against human NCI-H460 cells after 72 hrs by MTT assay", "type": "functional, cell-based", "details": "NCI-H460, 72 h", "outline": "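H460 cells grown in RPMI 1640 with 5% FBS at 37 °C, 10% CO2, treated 24 h after seeding. Compounds in DMSO diluted into medium at final 100, 33.3, 11.1 and 3.7 μg/mL for 72 h. MTT (5 mg/mL in 0.9% NaCl) added for 3 h, formazan dissolved in DMSO and read at 570 nm; IC50 derived.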"}, "NCI-H460 [17]": {"test_system": "NCI-H460", "assay": "Induction of XBP-1 protein level in human NCI-H460 cells at 20 uM after 6 hrs by Western blot analysis"}, "NCI-H460 [18]": {"test_system": "NCI-H460", "assay": "Increase in p53 expression in human NCI-H460 cells at 20 uM by Western blot analysis", "type": "functional, cell-based", "details": "TDE = time-dependent effect", "outline": "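H460 cells exposed to 20 μM for varying times, or to a range of concentrations for 12 h. Lysates made in Tris-HCl pH 7.4/NaCl/NP40/SDS buffer with protease and phosphatase inhibitors, then probed for p53 by Western blot with chemiluminescent detection; bands quantified by densitometry.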"}, "NCI-H460 [19]": {"test_system": "NCI-H460", "assay": "Induction of CHOP protein expression in human NCI-H460 cells at 20 uM after 12 hrs by Western blot analysis", "type": "functional, cell-based", "outline": "as §3"}, "NCI-H460 [20]": {"test_system": "NCI-H460", "assay": "Induction of apoptosis in human NCI-H460 cells assessed as non-viable necrotic cells at 20 uM after 6 hrs by annexinV-propidium iodide staining based flow cytometric analysis relative to control", "type": "functional", "outline": "as §1"}, "Mus musculus [21]": {"test_system": "Mus musculus", "assay": "Toxicity in ICR mouse assessed as body weight change at 400 to 800 mg/kg", "type": "organism-based", "parameters": "dose 400-800 mg/kg", "details": "in vivo"}, "NCI-H460 [22]": {"test_system": "NCI-H460", "assay": "Induction of XBP-1 protein expression level in human NCI-H460 cells after 6 hrs by Western blot analysis", "type": "functional, cell-based", "outline": "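H460 cells exposed to 20 μM for varying times, or to a range of concentrations for 6 h. ATF-4 and XBP-1 protein measured by Western blot with actin as loading control.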"}, "NCI-H460 [23]": {"test_system": "NCI-H460", "assay": "Induction of GRP78 protein expression in human NCI-H460 cells at 5 to 20 uM after 3 hrs by Western blot analysis", "type": "functional, cell-based", "outline": "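H460 cells treated for 3 h; GRP78 protein detected by Western blot with actin as loading control.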"}, "NCI-H460 [24]": {"test_system": "NCI-H460", "assay": "Cytotoxicity against human NCI-H460 cells transfected with lentivirus carrying CHOP siRNA assessed as reduction of cell viability at 10 uM after 24 hrs by CellTiter-Glo analysis", "type": "functional, cell-based", "outline": "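H460 cells infected with lentivirus carrying CHOP siRNA or nonspecific siRNA; 48 h later treated with 10 μM for 24 h. Survival measured with CellTiter-Glo as percent of nontransfected DMSO-treated cells.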"}, "NCI-H460 [25]": {"test_system": "NCI-H460", "assay": "Cytotoxicity against human NCI-H460 cells assessed as cell viability at 20 uM after 24 hrs by CellTiter-Glo analysis", "type": "functional", "details": "NCI-H460, 24 h, read-out: Activity", "outline": "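H460 cells (5 × 10^3/well) seeded overnight, then given fresh medium containing compound from DMSO stock (final 5, 10, 20 μM; 2.5–30 μM in the figure) for 24 h. Viability measured with CellTiter-Glo and expressed as percent of vehicle-treated cells; Student's t test.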"}}, "note": "Active and inactive are the calls of the source. The calls are words filed in the database; no cut-off is given here.", "data": [{"smiles": "COc1cccc(/C=C/C(=O)/C=C/c2cccc(OC)c2OC)c1OC", "values": [{"measurement": "Activity", "setting": "NCI-H460 [1]", "value": 7.44, "unit": "%"}, {"measurement": "Activity", "setting": "NCI-H460 [2]", "value": "Active"}, {"measurement": "Activity", "setting": "Mus musculus [3]", "value": "Non-toxic"}, {"measurement": "Activity", "setting": "NCI-H460 [4]", "value": "Active"}, {"measurement": "Activity", "setting": "NCI-H460 [5]", "value": 22.74, "unit": "%"}, {"measurement": "Activity", "setting": "NCI-H460 [6]", "value": "Active"}, {"measurement": "Activity", "setting": "NCI-H460 [7]", "value": "Dose-dependent effect"}, {"measurement": "Activity", "setting": "NCI-H460 [8]", "value": 11.56, "unit": "%"}, {"measurement": "Activity", "setting": "NCI-H460 [9]", "value": 75.8, "unit": "%"}, {"measurement": "Activity", "setting": "NCI-H460 [10]", "value": 46.5, "unit": "%"}, {"measurement": "Activity", "setting": "NCI-H460 [11]", "value": "inactive"}, {"measurement": "Activity", "setting": "NCI-H460 [12]", "value": "Active"}, {"measurement": "Activity", "setting": "NCI-H460 [13]", "value": "Dose-dependent effect"}, {"measurement": "Activity", "setting": "NCI-H460 [14]", "value": 29.68, "unit": "%"}, {"measurement": "Activity", "setting": "NCI-H460 [15]", "value": "Dose-dependent effect"}, {"measurement": "IC50", "setting": "NCI-H460 [16]", "value": 6.74, "unit": "µM"}, {"measurement": "Activity", "setting": "NCI-H460 [17]", "value": "Active"}, {"measurement": "Activity", "setting": "NCI-H460 [18]", "value": "tde"}, {"measurement": "Activity", "setting": "NCI-H460 [19]", "value": "Active"}, {"measurement": "Activity", "setting": "NCI-H460 [20]", "value": 1.48, "unit": "%"}, {"measurement": "Activity", "setting": "Mus musculus [21]", "value": "Non-toxic"}, {"measurement": "Activity", "setting": "NCI-H460 [22]", "value": "Dose-dependent effect"}, {"measurement": "Activity", "setting": "NCI-H460 [23]", "value": "Active"}, {"measurement": "Activity", "setting": "NCI-H460 [24]", "value": "inactive"}, {"measurement": "viability at 20 µM", "setting": "NCI-H460 [25]", "value": 16, "unit": "%"}]}]}
